Inconclusive results are not listed.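 The calls were made as follows, unless noted: active = RAM network inhibition above 8.4% in each of two replicates, 3 SD over the compound average; inconclusive = above 8.4% inhibition in only one replicate; inactive = 8.4% inhibition or less in each replicate.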
Tests used:
[1] = OD615 S. cerevisiae growth inhibition, permissive medium, pilot counter-assay, permissive growth control for S. cerevisiae lifespan shortening project (AID 705;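 active = growth inhibition above 25% in both replicates, a cutoff set 3 SD above the mean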); conditions: OD615, 24 h, at 10 µM, hits give high values
Method in brief: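 assay system = Saccharomyces cerevisiae strain carrying genetically modified DeaD replicative-lifespan system | technique = absorbance (optical density) at 615 nm | buffer or medium = permissive raffinose/galactose medium | timing = cells pre-grown 4 h, then 24 h compound exposure, 30 °C humidified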

[2] = Restrictive medium S. cerevisiae growth inhibition, OD615, pilot screen of yeast lifespan reduction project, restrictive growth control (AID 706;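 active = growth inhibition above a set limit, 3 SD over mean compound inhibition, in both replicates, cut at about 43% in these data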;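 also: modified DeaD lifespan yeast strain shifted to restrictive glucose medium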); conditions: OD615, 48 h, at 10 µM, hits give high values
Method in brief: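 System: modified S. cerevisiae. Buffer or medium: CSMM-D glucose medium. Incubation: 4 h pre-growth plus 48 h compound exposure, 30 °C. Detection: absorbance (optical density) measured at 615 nm.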

[3] = viability gain of MRP-1-high H69AR cells under doxorubicin, pilot screen, MRP-1 activator project, CellTiter-Glo, duplicate (AID 807;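 active = viability increase at or above a cutoff of the median across tested compounds plus 3 SD, cut at about 8.5% in these data, passing the limit was not always enough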;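 also: compound pretreatment 18-22 h then 72 h combined with doxorubicin; 0% = doxorubicin alone and 100% = vehicle without doxorubicin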); conditions: H69AR viability with doxorubicin, CellTiter-Glo luminescence; at 10 µM; hits give high values
[4] = growth suppression of beta-catenin knockout HCT116, pilot screen, human colon tumor cells (AID 823;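 active = cell viability at or below a set limit in both duplicate runs, the limit being the all-compound median minus 4 SD, cut at about 23% in these data, passing the limit was not always enough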;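 also: 0% = wells killed by 20 µM Hyamine and 100% = untreated DMSO cell wells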); conditions: CellTiter-Glo, 60 h, at 10 µM, hits give low values
[5] = growth suppression of PTEN-deleted HCT116, pilot screen, cell-based, HCT116 clonal line, CellTiter-Glo (AID 824;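 active = viability at or below 27.92% in each of two runs, the all-compound median minus 4 SD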;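 also: 0% = 20 µM Hyamine control and 100% = vehicle cell control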); conditions: 60 h, at 10 µM, hits give low values
[6] = inhibitors of the yeast RAM network, pilot screen, dse1pr::URA3 reporter, 5-FOA selection (AID 869;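 active = inhibition over a set limit, the all-compound mean plus 3 SD, in both replicate runs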;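 also: 0% = DMSO wells with no growth and 100% = 10 µM 1-NA-PP1 with full growth; RAM network block rescues cells from 5-FOA so hits raise OD615 growth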); conditions: S. cerevisiae dse1pr::URA3 5-FOA growth, OD615, 2 d; at 10 µM; hits give high values; strain carries analog-sensitive mutant Cbk1 kinase
[7] = RAM signaling pathway blockade in yeast – S. cerevisiae, Pdr1DBD-CYC8 efflux-inhibited sensitized strain, primary screen (AID 1298);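 also: 0% = DMSO untreated cells without growth and 100% = 10 µM 1-NA-PP1 full growth; higher means more yeast growth rescued from 5-FOA killing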; conditions: S. cerevisiae cbk1-as DSE1-URA3 strain, 5-FOA growth OD615, 2 d; at 50 µM; hits give high values

CCOC(=O)N1CCC(Nc2c(N3CCN(c4cc(Cl)ccc4C)CC3)c(=O)c2=O)CC1
inactive: growth inhibition [1] 3.09% | growth inhibition [2] 4.44% | viability increase [3] -2.34% | viability [4] 71.9% | viability [5] 72.3% | inhibition [6] 2.42% | RAM network inhibition [7] 2.95%

O=C(Nc1nnc(-c2ccc3c(c2)CCCC3)o1)C1CCCCC1
inactive: growth inhibition [1] -16.5% | growth inhibition [2] -4.87% | viability increase [3] -2.6% | viability [4] 64.5% | viability [5] 62% | inhibition [6] 3.24% | RAM network inhibition [7] 4.48%

COc1ccc(-c2nc(C#N)c(NC(C)C)o2)cc1
inactive: growth inhibition [1] -4.08% | growth inhibition [2] -2.25% | viability increase [3] -0.02% | viability [4] 90.4% | viability [5] 93.8% | inhibition [6] 2.67% | RAM network inhibition [7] 3.99%

Cc1ccccc1NC(=O)CC1SC(=NC2CCCCC2)NC1=O (stereo not drawn)
inactive: growth inhibition [1] -3.83% | growth inhibition [2] -12% | viability increase [3] -0.62% | viability [4] 102% | viability [5] 101% | inhibition [6] 1.62% | RAM network inhibition [7] 0.66%

O=C(CN(C1CCCCC1)S(=O)(=O)c1ccc(Cl)cc1)NCc1ccncc1
inactive: growth inhibition [1] -6.84% | growth inhibition [2] 3.38% | viability increase [3] -2.2% | viability [4] 79.8% | viability [5] 79.4% | inhibition [6] 1.56% | RAM network inhibition [7] 3.63%

Cc1nn(-c2ccccc2)c(C)c1C(=O)OCC(=O)Nc1ccc2c(c1)OCO2
inactive: growth inhibition [1] -15.6% | growth inhibition [2] -15.7% | viability increase [3] -0.97% | viability [4] 95.3% | viability [5] 92.9% | inhibition [6] 3.68% | RAM network inhibition [7] 3.09%

CCCn1c(CCNC(=O)c2cccs2)nc2ccccc21
inactive: growth inhibition [1] -1.19% | growth inhibition [2] 4.79% | viability increase [3] -0.97% | viability [4] 94.9% | viability [5] 91.5% | inhibition [6] 1.37% | RAM network inhibition [7] 4.94%

CS(=O)(=O)n1nc(C(=O)N2CCOCC2)nc1N
inactive: growth inhibition [1] -10% | growth inhibition [2] -18.6% | viability increase [3] 0.47% | viability [4] 103% | viability [5] 98.4% | inhibition [6] 2.68% | RAM network inhibition [7] 5.4%

CCOC(=O)Cn1c(CN2CCc3ccccc3C2)nc2c1c(=O)n(C)c(=O)n2C
inactive: growth inhibition [1] -7.72% | growth inhibition [2] 1.89% | viability increase [3] -0.76% | viability [4] 84.5% | viability [5] 86.1% | inhibition [6] -0.39% | RAM network inhibition [7] 4.64%

O=C1CC(c2ccccc2)CN1S(=O)(=O)c1ccccc1 (stereo not drawn)
inactive: growth inhibition [1] -1.7% | growth inhibition [2] 3.08% | viability increase [3] 0% | viability [4] 108% | viability [5] 97.8% | inhibition [6] 0.085% | RAM network inhibition [7] 1.71%

COc1ccccc1N1CCN(CC(=O)c2ccc3ccn(C(C)=O)c3c2)CC1
inactive: growth inhibition [1] -3.38% | growth inhibition [2] -12.2% | viability increase [3] -5.06% | viability [4] 88.2% | viability [5] 79.8% | inhibition [6] 1.14% | RAM network inhibition [7] 3.27%

O=C1c2ccccc2C(=O)N1CCCc1nc2ccccc2c(=O)n1Cc1ccco1
inactive: growth inhibition [1] -12.9% | growth inhibition [2] -12.6% | viability increase [3] -1.68% | viability [4] 93.6% | viability [5] 93.5% | inhibition [6] 3.96% | RAM network inhibition [7] 7.66%

CCOC(=O)c1ccc(NC(=O)CSc2nc3c(c(=O)n2C)SC(C)C3)cc1 (stereo not drawn)
inactive: growth inhibition [1] 1.02% | growth inhibition [2] 7.47% | viability increase [3] -2.01% | viability [4] 72.9% | viability [5] 74.3% | inhibition [6] 0.975% | RAM network inhibition [7] 3.08%

CCOC(=O)N1CCC(NC(=O)Cn2cc3c(n2)CCCCC3)CC1
inactive: growth inhibition [1] -5.77% | growth inhibition [2] 5.48% | viability increase [3] 1.03% | viability [4] 108% | viability [5] 98.6% | inhibition [6] -0.43% | RAM network inhibition [7] 0.41%

Cc1c(C(=O)NCc2ccc3c(c2)OCO3)oc2ccccc12
inactive: growth inhibition [1] 1.35% | growth inhibition [2] 16% | viability increase [3] -0.04% | viability [4] 108% | viability [5] 98.9% | inhibition [6] -0.54% | RAM network inhibition [7] 5.64%

CC(=O)c1c(C)[nH]c(C(=O)N2CCN(c3ncccn3)CC2)c1C
inactive: growth inhibition [1] -2.15% | growth inhibition [2] -5.67% | viability increase [3] -1.39% | viability [4] 86.8% | viability [5] 96.6% | inhibition [6] 1.43% | RAM network inhibition [7] -0.51%

O=C(Cn1c2c(c(-c3ccccc3)cc1=O)CCCC2)N1CCCCCC1
inactive: growth inhibition [1] -10.5% | growth inhibition [2] -10.3% | viability increase [3] -3.64% | viability [4] 48.8% | viability [5] 49% | inhibition [6] 1.49% | RAM network inhibition [7] -0.37%

CCCCOCCCNC(=O)Cc1cccs1
inactive: growth inhibition [1] -16.7% | growth inhibition [2] -10.3% | viability increase [3] -2.03% | viability [4] 91.8% | viability [5] 90% | inhibition [6] 0.465% | RAM network inhibition [7] 5.12%

Cc1oc2c(c1C(=O)NC(Cc1c[nH]c3ccccc13)C(=O)O)CCCC2 (stereo not drawn)
inactive: growth inhibition [1] -8.56% | growth inhibition [2] -5.62% | viability increase [3] -3.61% | viability [4] 100% | viability [5] 97.6% | inhibition [6] 1.37% | RAM network inhibition [7] 0.1%

CC(=O)NC(CCS(C)(=O)=O)C(=O)Nc1ccc2c(c1)OCO2 (stereo not drawn)
inactive: growth inhibition [1] -0.69% | growth inhibition [2] -1.89% | viability increase [3] -0.58% | viability [4] 109% | viability [5] 95.5% | inhibition [6] 0.175% | RAM network inhibition [7] 2.15%

CCOC(=O)N1CCN(C(=O)c2oc(=O)c3ccccc3c2-c2ccc(C)cc2)CC1
inactive: growth inhibition [1] -8.36% | growth inhibition [2] -8.23% | viability increase [3] 1.15% | viability [4] 96.2% | viability [5] 102% | inhibition [6] 1.23% | RAM network inhibition [7] 3.87%

Cc1ccc2sc(NC(=O)CN3C(=O)CCC3=O)nc2c1C
inactive: growth inhibition [1] -10.4% | growth inhibition [2] -12.7% | viability increase [3] 2.23% | viability [4] 114% | viability [5] 109% | inhibition [6] 0.805% | RAM network inhibition [7] 2.15%

CCc1cc2c(NCC3CCCO3)ncnc2s1 (stereo not drawn)
inactive: growth inhibition [1] 2.17% | growth inhibition [2] 9.07% | viability increase [3] 0.8% | viability [4] 102% | viability [5] 95.6% | inhibition [6] 0.34% | RAM network inhibition [7] 4.46%

CCOC(=O)N1CCN(C(=O)CSc2nc3c(cnn3-c3ccc(C)cc3)c(=O)[nH]2)CC1
inactive: growth inhibition [1] -0.175% | growth inhibition [2] 4.84% | viability increase [3] -4.44% | viability [4] 95.7% | viability [5] 94.1% | inhibition [6] -0.44% | RAM network inhibition [7] 3.12%

Source: PubChem BioAssay
